Laboratory results published in article PMC8994735 (Targeted Oncology, 2021).
Like-named read-outs stand apart in the source and are kept apart here.

Tested on: East Asian patients with advanced nonhematologic malignancies
Assay type: in vivo, human
Method in brief: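 AEs were graded by NCI CTCAE v4.03 in all patients receiving ≥ 1 oral dose, given once daily or once weekly in 28-day cycles for up to 12 months. Follow-up lasted 30 days after the last dose. Entry required ECOG 0–1, fasting glucose ≤ 130 mg/dL and triglycerides ≤ 300 mg/dL. Summaries were descriptive.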

[1] = QD dose escalation 2 mg (n = 3)
[2] = QD dose escalation 3 mg (n = 6)
[3] = QD dose escalation 4 mg (n = 7)
[4] = QD dose escalation + expansion 3 mg (n = 12)

CC(C)n1nc(-c2ccc3oc(N)nc3c2)c2c(N)ncnc21 [sapanisertib]
Tolerability (East Asian patients, QD and QW): generally well-tolerated
AE decreased appetite (QD arm): 50%
AE nausea (QD arm): 50%
Treatment-related AE decreased appetite (QD arm): 45%
Treatment-related AE nausea (QD arm): 50%
Discontinued treatment due to AEs (QD arm (myocardial infarction, diarrhea and gastrointestinal inflammation, rash maculo-papular)): three
AEs resulting in discontinuation [1]: 1 (33) n (%)
AEs resulting in dose interruption [1]: 1 (33) n (%)
AEs resulting in dose reduction [1]: 0 n (%)
Any AE [1]: 3 (100) n (%)
Any grade ≥ 3 AE [1]: 1 (33) n (%)
On-study deaths [1]: 0 n (%)
SAEs [1]: 0 n (%)
Treatment-related AE [1]: 3 (100) n (%)
Treatment-related SAEs [1]: 0 n (%)
Treatment-related grade ≥ 3 AE [1]: 1 (33) n (%)
AEs resulting in discontinuation [2]: 0 n (%)
AEs resulting in dose interruption [2]: 5 (83) n (%)
AEs resulting in dose reduction [2]: 0 n (%)
Any AE [2]: 6 (100) n (%)
Any grade ≥ 3 AE [2]: 2 (33) n (%)
On-study deaths [2]: 0 n (%)
SAEs [2]: 2 (33) n (%)
Treatment-related AE [2]: 6 (100) n (%)
Treatment-related SAEs [2]: 0 n (%)
Treatment-related grade ≥ 3 AE [2]: 0 n (%)
AEs resulting in discontinuation [3]: 2 (29) n (%)
AEs resulting in dose interruption [3]: 6 (86) n (%)
AEs resulting in dose reduction [3]: 3 (43) n (%)
Any AE [3]: 7 (100) n (%)
Any grade ≥ 3 AE [3]: 6 (86) n (%)
On-study deaths [3]: 0 n (%)
SAEs [3]: 3 (43) n (%)
Treatment-related AE [3]: 7 (100) n (%)
Treatment-related SAEs [3]: 2 (29) n (%)
Treatment-related grade ≥ 3 AE [3]: 6 (86) n (%)
AEs resulting in discontinuation [4]: 0 n (%)
AEs resulting in dose interruption [4]: 8 (67) n (%)
AEs resulting in dose reduction [4]: 1 (8) n (%)
Any AE [4]: 12 (100) n (%)
Any grade ≥ 3 AE [4]: 7 (58) n (%)
On-study deaths [4]: 0 n (%)
SAEs [4]: 3 (25) n (%)
Treatment-related AE [4]: 12 (100) n (%)
Treatment-related SAEs [4]: 0 n (%)
Treatment-related grade ≥ 3 AE [4]: 3 (25) n (%)
AEs resulting in discontinuation (QD dose expansion 3 mg (n = 6)): 0 n (%)
AEs resulting in dose interruption (QD dose expansion 3 mg (n = 6)): 3 (50) n (%)
AEs resulting in dose reduction (QD dose expansion 3 mg (n = 6)): 1 (17) n (%)
Any AE (QD dose expansion 3 mg (n = 6)): 6 (100) n (%)
Any grade ≥ 3 AE (QD dose expansion 3 mg (n = 6)): 5 (83) n (%)
On-study deaths (QD dose expansion 3 mg (n = 6)): 0 n (%)
SAEs (QD dose expansion 3 mg (n = 6)): 1 (17) n (%)
Treatment-related AE (QD dose expansion 3 mg (n = 6)): 6 (100) n (%)
Treatment-related SAEs (QD dose expansion 3 mg (n = 6)): 0 n (%)
Treatment-related grade ≥ 3 AE (QD dose expansion 3 mg (n = 6)): 3 (50) n (%)
AE by preferred term: Abdominal pain (QD dosing n = 22): 3 (14) n (%)
AE by preferred term: Alanine aminotransferase increased (QD dosing n = 22): 4 (18) n (%)
AE by preferred term: Anemia (QD dosing n = 22): 5 (23) n (%)
AE by preferred term: Aspartate aminotransferase increased (QD dosing n = 22): 6 (27) n (%)
AE by preferred term: Constipation (QD dosing n = 22): 4 (18) n (%)
AE by preferred term: Decreased appetite (QD dosing n = 22): 11 (50) n (%)
AE by preferred term: Diarrhea (QD dosing n = 22): 2 (9) n (%)
AE by preferred term: Erythema (QD dosing n = 22): 2 (9) n (%)
AE by preferred term: Erythema multiforme (QD dosing n = 22): 2 (9) n (%)
AE by preferred term: Fatigue (QD dosing n = 22): 7 (32) n (%)
AE by preferred term: Gamma-glutamyltransferase increased (QD dosing n = 22): 2 (9) n (%)
AE by preferred term: Gastrointestinal inflammation (QD dosing n = 22): 2 (9) n (%)
AE by preferred term: Headache (QD dosing n = 22): 2 (9) n (%)
AE by preferred term: Hyperglycemia (QD dosing n = 22): 9 (41) n (%)
AE by preferred term: Hypokalemia (QD dosing n = 22): 3 (14) n (%)
AE by preferred term: Lymphocyte count decreased (QD dosing n = 22): 4 (18) n (%)
AE by preferred term: Nausea (QD dosing n = 22): 11 (50) n (%)
AE by preferred term: Neutrophil count decreased (QD dosing n = 22): 2 (9) n (%)
AE by preferred term: Platelet count decreased (QD dosing n = 22): 6 (27) n (%)
AE by preferred term: Pruritus (QD dosing n = 22): 2 (9) n (%)
AE by preferred term: Pyrexia (QD dosing n = 22): 4 (18) n (%)
AE by preferred term: Rash erythematous (QD dosing n = 22): 2 (9) n (%)
AE by preferred term: Rash maculo-papular (QD dosing n = 22): 5 (23) n (%)
AE by preferred term: Rash pustular (QD dosing n = 22): 2 (9) n (%)
AE by preferred term: Stomatitis (QD dosing n = 22): 14 (64) n (%)
AE by preferred term: Urticaria (QD dosing n = 22): 3 (14) n (%)
AE by preferred term: Vomiting (QD dosing n = 22): 5 (23) n (%)
AE by preferred term: Weight decreased (QD dosing n = 22): 7 (32) n (%)
AE by preferred term: White blood cell count decreased (QD dosing n = 22): 4 (18) n (%)
Grade ≥ 3 AE: Acute myocardial infarction (QD dosing n = 22): 1 (5) n (%)
Grade ≥ 3 AE: Aspartate aminotransferase increased (QD dosing n = 22): 1 (5) n (%)
Grade ≥ 3 AE: Blood creatine phosphokinase increased (QD dosing n = 22): 1 (5) n (%)
Grade ≥ 3 AE: Decreased appetite (QD dosing n = 22): 1 (5) n (%)
Grade ≥ 3 AE: Diarrhea (QD dosing n = 22): 1 (5) n (%)
Grade ≥ 3 AE: Gamma-glutamyltransferase increased (QD dosing n = 22): 1 (5) n (%)
Grade ≥ 3 AE: Gastrointestinal inflammation (QD dosing n = 22): 1 (5) n (%)
Grade ≥ 3 AE: Genital herpes (QD dosing n = 22): 1 (5) n (%)
Grade ≥ 3 AE: Gingivitis (QD dosing n = 22): 1 (5) n (%)
Grade ≥ 3 AE: Jaundice cholestatic (QD dosing n = 22): 1 (5) n (%)
Grade ≥ 3 AE: Lymphocyte count decreased (QD dosing n = 22): 2 (9) n (%)
Grade ≥ 3 AE: Nausea (QD dosing n = 22): 2 (9) n (%)
Grade ≥ 3 AE: Neutrophil count decreased (QD dosing n = 22): 1 (5) n (%)
Grade ≥ 3 AE: Platelet count decreased (QD dosing n = 22): 1 (5) n (%)
Grade ≥ 3 AE: Post herpetic neuralgia (QD dosing n = 22): 1 (5) n (%)
Grade ≥ 3 AE: Pruritus (QD dosing n = 22): 1 (5) n (%)
Grade ≥ 3 AE: Rash maculo-papular (QD dosing n = 22): 2 (9) n (%)
Grade ≥ 3 AE: Rash pustular (QD dosing n = 22): 1 (5) n (%)
Grade ≥ 3 AE: Renal impairment (QD dosing n = 22): 1 (5) n (%)
Grade ≥ 3 AE: Sepsis (QD dosing n = 22): 1 (5) n (%)
Grade ≥ 3 AE: Stomatitis (QD dosing n = 22): 2 (9) n (%)
Grade ≥ 3 AE: Urticaria (QD dosing n = 22): 1 (5) n (%)
Grade ≥ 3 AE: White blood cell count decreased (QD dosing n = 22): 1 (5) n (%)
Patients with ≥ 1 grade 3 or higher AE (QD dosing n = 22): 14 (64) n (%)
AEs resulting in discontinuation (QD total (n = 22)): 3 (14) n (%)
AEs resulting in dose interruption (QD total (n = 22)): 15 (68) n (%)
AEs resulting in dose reduction (QD total (n = 22)): 4 (18) n (%)
Any AE (QD total (n = 22)): 22 (100) n (%)
Any grade ≥ 3 AE (QD total (n = 22)): 14 (64) n (%)
On-study deaths (QD total (n = 22)): 0 n (%)
SAEs (QD total (n = 22)): 6 (27) n (%)
Treatment-related AE (QD total (n = 22)): 22 (100) n (%)
Treatment-related SAEs (QD total (n = 22)): 2 (9) n (%)
Treatment-related grade ≥ 3 AE (QD total (n = 22)): 10 (45) n (%)
AE alanine aminotransferase increased (QW arm): 50%
AE aspartate aminotransferase increased (QW arm): 50%
AE blood alkaline phosphatase increased (QW arm): 67%
AE decreased appetite (QW arm): 50%
AE hyperglycemia (QW arm): 67%
AE nausea (QW arm): 100%
AE stomatitis (QW arm): 33%
AE weight decreased (QW arm): 50%
